# Bioassay records deposited in PubChem by several laboratories.
# In the library only some 3.5% were active in any assay of this set; here they are far more common.
# PAFAH2 inh: PAFAH2 (human) inhibition | inhibition, % at 3.39 µM | recombinant PAFAH2, FP-rhodamine activity probe, fluorescence polarization | hit rate 0.99% among 340,000;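 active = inhibition above the mean over all tested compounds plus 3 SD, cut at about 30% in these data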;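 also: inhibitors block probe labeling of enzyme so polarization drops; 0% = enzyme with DMSO and 100% = wells lacking PAFAH2 protein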
# PAFAH1B2 FP inh: blocks human PAF acetylhydrolase 1b catalytic subunit 2; P68402; recombinant PAFAH1B2, FP-rhodamine activity probe, fluorescence polarization; inhibition, % at 3.39 µM; hit rate 1.2% among 340,000; AID 492953;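 active = inhibition above the mean of all tested compounds plus 3 SD, cut at about 24% in these data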;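 also: 0% = enzyme with DMSO and 100% = wells lacking PAFAH1B2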
# PREPL inh: inhibitors of human prolyl oligopeptidase-like enzyme PREPL; Q4J6C6; recombinant PREPL, fluorescence polarization activity-based probe; inhibition, % at 5.96 µM; hit rate 0.68% among 320,000; AID 2751; in the data active = inhibition above about 43%;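 also: 0% = enzyme with DMSO and 100% = wells lacking enzyme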
# PAFAH1B3 inh: inhibitors of human PAFAH1B3; Q15102; recombinant PAFAH1B3, FP-rhodamine probe, fluorescence polarization; inhibition, % at 3.39 µM; hit rate 0.28% among 340,000;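 active = inhibition above the screen-wide average of all tested compounds plus 3 SD, cut at about 25% in these data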;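 also: 0% = enzyme with DMSO only and 100% = wells lacking PAFAH1B3 protein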
# pPAFAH FP inh: pPAFAH (human) enzyme inhibition; Q13093; recombinant pPAFAH, FP-rhodamine probe fluorescence polarization; inhibition, % at 3.39 µM; hit rate 1.5% among 330,000; AID 463082;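 active = inhibition above the mean inhibition across the screen plus 3 SD, cut at about 25% in these data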;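 also: inhibitors block binding of the rhodamine activity-based probe so polarization drops; 0% = enzyme with DMSO and 100% = wells lacking pPAFAH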
# Target sequence (Q13093 whole entry, looked up): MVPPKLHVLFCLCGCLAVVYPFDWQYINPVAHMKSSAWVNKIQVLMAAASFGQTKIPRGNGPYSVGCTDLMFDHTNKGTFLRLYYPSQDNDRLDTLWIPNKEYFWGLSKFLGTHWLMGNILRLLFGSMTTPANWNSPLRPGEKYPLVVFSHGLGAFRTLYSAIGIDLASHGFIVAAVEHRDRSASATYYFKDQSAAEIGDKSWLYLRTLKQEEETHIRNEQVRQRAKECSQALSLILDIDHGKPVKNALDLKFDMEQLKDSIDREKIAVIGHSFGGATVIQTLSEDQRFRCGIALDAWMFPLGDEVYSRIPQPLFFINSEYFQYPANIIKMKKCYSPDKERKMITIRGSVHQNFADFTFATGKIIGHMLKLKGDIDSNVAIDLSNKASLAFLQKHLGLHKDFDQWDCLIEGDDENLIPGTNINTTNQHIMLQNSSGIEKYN
# Apaf1 inhib: blocks human Apaf-1 apoptosome activity; AID 489030; reconstituted apoptosome caspase-3 activity, DEVD-Rh110 fluorescence; O14727; hit rate 0.71% among 330,000; inhibition, % at 20 µM; active = inhibition of at least 40% at 20 µM;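 also: plate controls were DMSO wells for no effect and DEVD-CHO caspase inhibitor wells for full effect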
#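 System: Apoptosome proteins | Medium: Hepes pH 7.5 with detergent and BSA | Also added: Cytochrome c trigger plus (Z-DEVD)2-Rh110 caspase-3 substrate | Incubation: 30 min compound preincubation, 50 min activation, room temperature | Detection: Rhodamine 110 fluorescence at Ex 480/Em 540 nm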
# PAFAH2 confirm: confirmation of human PAFAH2 inhibitors; shares compounds with PAFAH2 inh; recombinant PAFAH2, FP-rhodamine activity probe, fluorescence polarization; inhibition, % at 3.39 µM; hit rate 65% among 2,300;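 active = mean inhibition over three repeats above a set limit taken from the earlier primary screen, cut at about 30% in these data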;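 also: inhibitor blocks binding of rhodamine activity probe so polarization falls; 0% = enzyme with DMSO and 100% = wells lacking PAFAH2 protein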
# The depositor's hits bear a star; . = no result shown.
SMILES,PAFAH2 inh,PAFAH1B2 FP inh,PREPL inh,PAFAH1B3 inh,pPAFAH FP inh,Apaf1 inhib,PAFAH2 confirm
O=C(COC(=O)c1cccc(OC(F)F)c1)NC1CCCC1,52*,0,0,7,24,-5,40*
CC1CCCCC1NC(=O)COC(=O)c1cccn1C (centres undefined),85*,0,8,0,8,15,68*
O=C(COC(=O)c1cccnc1Cl)NC1CCCCCC1,73*,5,12,7,8,-9,66*
O=C(NCC(=O)N1CCN(c2ccccc2F)CC1)c1ccco1,-2,7,.,3,.,4,.
CC1CCCCC1NC(=O)COC(=O)/C=C/c1ccco1 (centres undefined),84*,6,-2,13,8,4,74*
O=C1CCCC(=NNC(=O)c2cc3ccccc3cc2O)C1,22,7,15,3,21,-5,.
Cc1noc(C)c1COc1ccc(C(=O)OCc2nnc(-c3ccc(Cl)cc3)o2)cc1,66*,1,-25,-3,3,23,69*
O=C(COC(=O)c1ccc(O)cc1)Nc1cc(C(F)(F)F)ccc1Cl,55*,13,-20,5,12,24,40*
CCc1cc(=O)oc2cc(C)cc(OCC(=O)N[C@@H](CSCc3ccccc3)C(=O)O)c12,16,-1,8,9,9,-5,.
COc1ccccc1OCCNC(=O)c1cccc(S(=O)(=O)N2CCN(C)CC2)c1,2,3,1,6,3,26,.
O=C(Cc1ccccc1)NCCc1ccc(Cl)cc1Cl,3,4,-6,6,-6,-1,.
CC1CC(=O)N(CC(=O)Nc2cccc(F)c2)c2ccccc2S1(=O)=O (centres undefined),-3,-1,2,10,-5,4,.
CC1CC1C(=O)OCC(=O)NCc1ccccc1 (centres undefined),36*,0,9,1,2,-3,25
O=C(COC(=O)c1cc(Br)ccc1O)Nc1ccc2c(c1)OCO2,37*,2,10,-1,5,4,18
O=C1/C(=C/c2ccco2)SC(=S)N1c1cccnc1,32*,7,.,14,.,.,18
CC(Oc1ccccc1)C(=O)Nc1nnc(S(=O)(=O)N2CCCCC2)s1 (centres undefined),6,9,-4,4,2,1,.
Cc1ccc(NC(=O)C2CCN(C(=O)c3ccccc3C)CC2)nc1,4,0,11,6,7,-1,.
COc1ccc(OC)c(/C=C/C(=O)OCC(=O)NC2CCCCCCC2)c1,90*,8,8,5,20,5,86*
Cc1ccsc1C(=O)OCC(=O)NC1CCCCC1C (centres undefined),86*,10,10,12,24,-3,82*
CCS(=O)(=O)c1nc(S(=O)(=O)c2ccc(Cl)cc2)c(NCCOC)s1,5,1,-3,2,9,0,.
C=CCn1c(O)c(N=NC(=O)c2ccccc2NS(=O)(=O)c2cccs2)c2ccccc21,37*,9,6,5,2,8,27
Cc1cc(C)c(NC(=O)CSc2nc(=O)n(CCN3CCOCC3)c3c2CCC3)c(C)c1,5,-1,1,9,0,-3,.
CC(=O)c1c(C)[nH]c(C(=O)OCC(=O)Nc2ccc(Cl)cc2[N+](=O)[O-])c1C,48*,6,10,-1,4,11,32*
COc1ccc(NC(=O)N(C)C[C@H]2Oc3ccc(NC(=O)Nc4c(C)noc4C)cc3C(=O)N([C@H](C)CO)C[C@H]2C)cc1,0,6,3,3,-7,10,.
Cc1nc(CC(=O)Nc2nccs2)cs1,8,2,3,12,2,1,.
SMILES,PAFAH2 inh,PAFAH1B2 FP inh,PREPL inh,PAFAH1B3 inh,pPAFAH FP inh,Apaf1 inhib,PAFAH2 confirm
COc1ccc(/C=C/C(=O)OCC(=O)Nc2ccc(S(N)(=O)=O)cc2)cc1OC,2,5,7,-1,0,-6,.
COc1ccc(S(=O)(=O)N(C)C[C@H]2Oc3ccc(NS(=O)(=O)c4ccccc4)cc3CC(=O)N([C@H](C)CO)C[C@@H]2C)cc1,5,11,17,11,15,17,.
O=C(COC(=O)c1cccc(S(=O)(=O)N2CCc3ccccc3C2)c1)NCc1ccco1,-1,10,-13,1,23,9,.
Cc1ccsc1C(=O)OCC(=O)NCCC1=CCCCC1,32*,0,-10,-2,9,0,25
COc1ccccc1-n1nnnc1SCC(=O)N1CCCC1=O,51*,3,3,-3,-2,0,42*
COc1cc(/C=C/C(=O)OCC(=O)N2CCCCCC2)ccc1OCC#N,17,-1,-6,0,-1,-8,.
COc1ccc(C2CC2/C(C)=N/OC(=O)C2CC2)cc1 (centres undefined),5,-2,5,9,5,3,.
CCOC(=O)c1c(C)[nH]c(C(=O)OCC(=O)Nc2cc(Cl)ccc2OC)c1C,-9,0,3,3,0,-12,.
N#CCC(=O)Nc1ccc(C(=O)OCC(=O)C23CC4CC(CC(C4)C2)C3)cc1,63*,7,-6,-5,2,22,62*
COc1cccc(NC(=O)COC(=O)c2ccccc2SCC(=O)N2CCCC2)c1,82*,-1,-8,1,3,13,81*
CCN(CC)c1ccc(C(=O)OCC(=O)Nc2ccccc2-c2ccccc2)cc1,77*,-4,7,5,20,6,51*
O=C1N[C@H](Cc2ccccc2)COC(=O)[C@H](Cc2ccc(F)cc2)CC/C=C/C[C@@H]1CC(=O)N(CCO)Cc1ccccc1,5,10,34,5,6,24,.
COc1cc(NC(=O)COC(=O)c2ccccc2SCC(=O)N2CCCC2)cc(OC)c1,42*,8,9,4,4,12,24
CN(C(=O)COC(=O)/C=C/c1cccs1)C1CCCCC1,75*,0,10,1,2,5,73*
CCC(=O)Nc1cccc(-c2nc3ncccc3o2)c1C,-2,2,14,5,4,11,.
Cc1ccc(C(=O)CCC(=O)OCC(=O)NNC(=O)c2ccc([N+](=O)[O-])cc2)cc1,3,1,10,6,15,2,.
Cc1ccc(S(=O)(=O)N2[C@@H](c3ccccc3)C(C(=O)O)=CC[C@H]2c2ccc3c(c2)OCO3)cc1,-3,14,0,8,9,9,.
Cc1ccc(NC2c3ncccc3C(=O)N2Cc2cccs2)cc1C (centres undefined),69*,0,-5,1,-2,12,-8
CCOC(=O)Cn1c(=O)oc2cc(S(=O)(=O)NC(C)(C)CC)ccc21,3,3,-9,5,-3,5,.
CC(C)COc1ccc(C(=O)OCC(=O)NCc2cccs2)cc1,41*,4,17,9,13,3,37*
C=CCn1c(O)c(C=Nc2ccc(Cc3ccncc3)cc2)c(=O)[nH]c1=S,32*,7,15,4,9,20,21
CS(=O)(=O)Oc1ccc(Br)c2cccnc12,2,15,5,10,0,3,.
